Experimental findings from ChEMBL document CHEMBL1143519, “2-Piperazinecarboxamides as potent and selective melanocortin subtype-4 receptor agonists” (Bioorg Med Chem Lett, 2005) are described below.

By pIC50 is commonly meant the IC50 on a negative log10 scale, so that one unit is a factor of ten. Lower therefore signals a large IC50. What is called pEC50 is −log10 of the EC50, conventionally taken in molar units.

pEC50, pIC50: −log10 of the molar value.

Assay [1] deals with T1, Melanocortin receptor 4 (Homo sapiens, UniProt P32245). The following applies: at 10 µM.
For assay [2], the target named is T2, Melanocortin receptor 5 (Homo sapiens, UniProt P33032). The following applies: at 10 µM.
The target of assay [3] is T1, Melanocortin receptor 4. Put plainly: Inhibitory concentration to displace [125I]NDP-alpha-MSH from human melanocortin 4 receptor expressed in CHO cells; Control 19 nM. Format: cell-based.
Assay [4] concerns the target T3, Melanocortin receptor 3 (Homo sapiens, UniProt P41968). The following applies: at 10 µM.
The nature of assay [5]: Selectivity for human melanocortin 3 receptor over melanocortin 5 receptor expressed in CHO cells; control 6 nM. Format: cell-based.
Assay [6] has as its target Melanocortin receptor (M3 and M4) (Homo sapiens) (UniProt P32245+P41968). The assay is described as follows: Selectivity for human melanocortin 3 receptor over melanocortin 4 receptor expressed in CHO cells; control 1 nM. Format: cell-based.
The target of assay [7] is T2, Melanocortin receptor 5. The assay is described as follows: Concentration of compound at 50% maximum cAMP accumulation mediated by human melanocortin 5 receptor. Format: functional. In general terms: cAMP levels reflect the balance of adenylyl cyclase and phosphodiesterase activity.
Assay [8] deals with T1, Melanocortin receptor 4. Put plainly: Concentration of compound at 50% maximum cAMP accumulation mediated by human melanocortin 4 receptor. Format: functional.
For another assay, the species on record is Rattus norvegicus. Put plainly: Covalent binding to rat microsomal proteins after 30 min of incubation with [3H]-compound in the presence of NADPH (n=3). Format: functional. A digest of the protocol: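 Tritium-labelled compound was incubated for 30 min with rat liver microsomes plus NADPH. Radioactivity bound covalently to microsomal protein was expressed as pmol equivalents per mg protein. Values are mean ± standard deviation of n = 3.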

Assay [9] has as its target T3, Melanocortin receptor 3. Put plainly: Concentration of compound at 50% maximum cAMP accumulation mediated by human melanocortin 3 receptor. Format: functional.

T3 sequence (P41968 whole entry): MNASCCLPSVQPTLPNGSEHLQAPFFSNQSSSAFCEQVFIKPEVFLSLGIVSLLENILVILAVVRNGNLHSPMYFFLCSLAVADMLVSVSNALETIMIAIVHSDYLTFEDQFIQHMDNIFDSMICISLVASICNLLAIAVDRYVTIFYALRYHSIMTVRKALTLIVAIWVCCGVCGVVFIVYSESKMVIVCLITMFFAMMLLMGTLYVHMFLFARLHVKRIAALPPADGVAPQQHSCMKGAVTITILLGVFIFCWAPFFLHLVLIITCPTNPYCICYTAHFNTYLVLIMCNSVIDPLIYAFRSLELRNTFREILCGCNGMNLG
T2 sequence (P33032 whole entry): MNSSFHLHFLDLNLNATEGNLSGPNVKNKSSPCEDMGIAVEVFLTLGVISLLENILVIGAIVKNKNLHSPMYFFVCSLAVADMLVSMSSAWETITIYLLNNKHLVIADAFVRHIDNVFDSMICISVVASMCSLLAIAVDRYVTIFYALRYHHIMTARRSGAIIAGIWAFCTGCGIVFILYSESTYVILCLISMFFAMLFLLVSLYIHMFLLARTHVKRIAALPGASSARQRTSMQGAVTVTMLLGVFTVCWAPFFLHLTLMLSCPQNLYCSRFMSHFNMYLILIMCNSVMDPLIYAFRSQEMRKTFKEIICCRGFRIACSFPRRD
T1 sequence (P32245 whole entry): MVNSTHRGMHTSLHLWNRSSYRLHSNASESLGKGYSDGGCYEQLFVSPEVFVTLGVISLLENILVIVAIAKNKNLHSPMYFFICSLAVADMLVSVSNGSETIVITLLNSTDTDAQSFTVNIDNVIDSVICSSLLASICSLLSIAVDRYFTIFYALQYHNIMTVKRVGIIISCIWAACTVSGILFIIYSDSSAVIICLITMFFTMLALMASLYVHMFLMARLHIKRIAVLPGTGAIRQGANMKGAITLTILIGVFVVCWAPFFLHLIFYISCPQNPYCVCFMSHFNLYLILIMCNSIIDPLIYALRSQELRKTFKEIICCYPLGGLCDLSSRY

As for `CC(C)(C)NC(=O)C1(C2CCCCC2)CCN(C(=O)[C@@H](Cc2ccc(F)cc2)NC(=O)[C@@H]2CNC3(CC3)CN2)CC1`, the Accumulation was 53% on Melanocortin receptor 4 [1], 36% at Melanocortin receptor 5 [2] and 6% on Melanocortin receptor 3 [4]. For the same compound, on Melanocortin receptor 4 [3], the pIC50 was 7.77. In addition, the Selectivity in assay [5] was 61; in assay [6], 42. In addition, the pEC50 at Melanocortin receptor 5 [7] is 5.72; on Melanocortin receptor 4 [8] it was 7.39.
On to `CC(C)(C)NC(=O)C1(C2CCCCC2)CCN(C(=O)[C@@H](Cc2ccc(F)cc2)NC(=O)[C@@H]2CN[C@@H](C3CC3)CN2)CC1`, for which the values for the Accumulation on Melanocortin receptor 4 [1], at Melanocortin receptor 5 [2] and at Melanocortin receptor 3 [4] were 102%, 44% and 9%, respectively. In addition, in the assay filed under Rattus norvegicus, the Activity turned out to be 103. At Melanocortin receptor 4 [3], the pIC50 was 8.10. Moreover, the figures for the Selectivity in assay [5] and in assay [6] were 59 and 119, respectively. Moreover, the pEC50 on Melanocortin receptor 5 [7] was 6.12; at Melanocortin receptor 4 [8] it was 8.30.
`CC(C)N(C(=O)C1(C2CCCCC2)CCN(C(=O)[C@@H](Cc2ccc(F)cc2)NC(=O)[C@@H]2CN(C)CCN2)CC1)C(C)C`: the Activity in the assay listed under Rattus norvegicus came out at 2150.
For the compound `CC(C)(C)NC(=O)C1(C2CCCCC2)CCN(C(=O)[C@@H](Cc2ccc(F)cc2)NC(=O)[C@@H]2CN[C@H](C3(C)CC3)CN2)CC1`, the values for the Accumulation at Melanocortin receptor 4 [1], on Melanocortin receptor 5 [2] and at Melanocortin receptor 3 [4] were 69%, 56% and 5%, respectively. Further, the pIC50 on Melanocortin receptor 4 [3] was 7.62. The figures for the Selectivity in assay [5] and in assay [6] were 23 and 49, respectively. In addition, the pEC50 at Melanocortin receptor 5 [7] was 6.04; at Melanocortin receptor 4 [8], 7.03.
For the compound `CC(C)(C)NC(=O)C1(C2CCCCC2)CCN(C(=O)[C@@H](Cc2ccc(F)cc2)NC(=O)[C@@H]2CN[C@@H](C3(C)CC3)CN2)CC1`, the figures for the Accumulation on Melanocortin receptor 4 [1], on Melanocortin receptor 5 [2] and at Melanocortin receptor 3 [4] were 95%, 62% and 10%, respectively. The compound also gave a pIC50 on Melanocortin receptor 4 [3] of 8.30. Also, the Selectivity in assay [5] was determined as 40; in assay [6] it was 99. Moreover, the pEC50 on Melanocortin receptor 5 [7] was 6.52; at Melanocortin receptor 4 [8], 8.15.
Take `C[C@H]1CN[C@H](C(=O)N[C@H](Cc2ccc(F)cc2)C(=O)N2CCC(C(=O)NC(C)(C)C)(C3CCCCC3)CC2)CN1`: the Accumulation turned out to be 79% on Melanocortin receptor 4 [1], 42% on Melanocortin receptor 5 [2] and 6% at Melanocortin receptor 3 [4]. Further, the Activity in the assay filed under Rattus norvegicus turned out to be 50. The compound further had a pIC50 at Melanocortin receptor 4 [3] of 8.22. Moreover, the Selectivity in assay [5] was 87; in assay [6], 86. Further, the results for the pEC50 on Melanocortin receptor 5 [7] and at Melanocortin receptor 4 [8] were 6.06 and 8.10, respectively.
Turning to `CC[C@H]1CN[C@H](C(=O)N[C@H](Cc2ccc(F)cc2)C(=O)N2CCC(C(=O)NC(C)(C)C)(C3CCCCC3)CC2)CN1C`, the Accumulation was determined as 85% at Melanocortin receptor 4 [1], 56% at Melanocortin receptor 5 [2] and 29% on Melanocortin receptor 3 [4]. Also, the pIC50 on Melanocortin receptor 4 [3] is 8.52. In addition, the Selectivity in assay [5] was 192; in assay [6], 116. For the same compound, the pEC50 at Melanocortin receptor 5 [7] was 6.35; at Melanocortin receptor 4 [8], 8.70; at Melanocortin receptor 3 [9], 6.82.
Take `CC(C)[C@@H]1CN[C@H](C(=O)N[C@H](Cc2ccc(F)cc2)C(=O)N2CCC(C(=O)NC(C)(C)C)(C3CCCCC3)CC2)CN1`: the results for the Accumulation at Melanocortin receptor 4 [1], on Melanocortin receptor 5 [2] and on Melanocortin receptor 3 [4] were 77%, 41% and 6%, respectively. This compound also gave a pIC50 at Melanocortin receptor 4 [3] of 7.70. Also, the values for the Selectivity in assay [5] and in [6] were 49 and 61, respectively. Besides, the results for the negative logarithm of the EC50 (pEC50) on Melanocortin receptor 5 [7] and at Melanocortin receptor 4 [8] were 5.85 and 7.38, respectively.
Turning to `CC(C)C1CNC[C@@H](C(=O)N[C@H](Cc2ccc(F)cc2)C(=O)N2CCC(C(=O)NC(C)(C)C)(C3CCCCC3)CC2)N1` (some centres undefined), the results for the Accumulation on Melanocortin receptor 4 [1], at Melanocortin receptor 5 [2] and at Melanocortin receptor 3 [4] were 92%, 10% and 4%, respectively. In addition, the Activity in the assay filed under Rattus norvegicus came to 216. The compound further had a pIC50 at Melanocortin receptor 4 [3] of 7.96. Besides, the Selectivity in [5] turned out to be 105; in assay [6], 81. Also, at Melanocortin receptor 4 [8], the pEC50 is 7.74.
As to `CC(C)(C)NC(=O)C1(C2CCCCC2)CCN(C(=O)[C@@H](Cc2ccc(F)cc2)NC(=O)[C@@H]2CN[C@H](C(C)(C)C)CN2)CC1`, the Accumulation was 77% on Melanocortin receptor 4 [1], 54% at Melanocortin receptor 5 [2] and 5% on Melanocortin receptor 3 [4]. Further, the pIC50 on Melanocortin receptor 4 [3] is 7.54. In addition, the Selectivity in assay [5] was determined as 26; in assay [6], 48. The pEC50 is 6.00 at Melanocortin receptor 5 [7] and 7.04 on Melanocortin receptor 4 [8].
With `CC(C)(C)NC(=O)C1(C2CCCCC2)CCN(C(=O)[C@@H](Cc2ccc(F)cc2)NC(=O)[C@@H]2CN[C@@H](C(C)(C)C)CN2)CC1`, the values for the Accumulation on Melanocortin receptor 4 [1], at Melanocortin receptor 5 [2] and on Melanocortin receptor 3 [4] were 99%, 46% and 11%, respectively. The same compound gave a pIC50 at Melanocortin receptor 4 [3] of 8.30. The Selectivity was found to be 39 in assay [5] and 116 in assay [6]. Moreover, the pEC50 at Melanocortin receptor 5 [7] was 6.44; at Melanocortin receptor 4 [8], 8.15.
For `CC[C@H]1CN[C@H](C(=O)N[C@H](Cc2ccc(F)cc2)C(=O)N2CCC(C(=O)NC(C)(C)C)(C3CCCCC3)CC2)CN1`, the Accumulation on Melanocortin receptor 4 [1] worked out at 89%; on Melanocortin receptor 5 [2], 43%; at Melanocortin receptor 3 [4], 9%. On Melanocortin receptor 4 [3], this compound had a pIC50 of 8.52. For the same compound, the Selectivity worked out at 126 in assay [5] and 152 in [6]. Also, the pEC50 is 6.15 at Melanocortin receptor 5 [7] and 8.30 at Melanocortin receptor 4 [8].
Consider `CC[C@@H]1CN[C@H](C(=O)N[C@H](Cc2ccc(F)cc2)C(=O)N2CCC(C(=O)NC(C)(C)C)(C3CCCCC3)CC2)CN1C`, for which the values for the Accumulation at Melanocortin receptor 4 [1], at Melanocortin receptor 5 [2] and at Melanocortin receptor 3 [4] were 58%, 36% and 8%, respectively. For the same compound, the pIC50 on Melanocortin receptor 4 [3] is 7.34. The values for the Selectivity in assay [5] and in assay [6] were 49 and 36, respectively. The values for the pEC50 on Melanocortin receptor 5 [7] and at Melanocortin receptor 4 [8] were 5.62 and 6.48, respectively.
Consider `CC(C)(C)NC(=O)C1(C2CCCCC2)CCN(C(=O)[C@@H](Cc2ccc(F)cc2)NC(=O)[C@@H]2CN[C@H](C3CC3)CN2)CC1.CC(F)(F)C(=O)O`, for which the Accumulation at Melanocortin receptor 4 [1] worked out at 67%; at Melanocortin receptor 5 [2] it was 33%; on Melanocortin receptor 3 [4] it was 4%. On Melanocortin receptor 4 [3], the pIC50 is 7.60. In addition, the Selectivity in [5] turned out to be 65; in assay [6], 42. Further, the pEC50 is 5.85 on Melanocortin receptor 5 [7] and 7.44 at Melanocortin receptor 4 [8].
As for `CC[C@@H]1CN[C@H](C(=O)N[C@H](Cc2ccc(F)cc2)C(=O)N2CCC(C(=O)NC(C)(C)C)(C3CCCCC3)CC2)CN1`, the Accumulation was 69% on Melanocortin receptor 4 [1], 45% at Melanocortin receptor 5 [2] and 6% at Melanocortin receptor 3 [4]. Moreover, the pIC50 at Melanocortin receptor 4 [3] was 7.40. For the same compound, the Selectivity in assay [5] stood at 75; in [6], 59. Further, on Melanocortin receptor 4 [8], the pEC50 is 6.82.
Take `CC(C)[C@H]1CN[C@H](C(=O)N[C@H](Cc2ccc(F)cc2)C(=O)N2CCC(C(=O)NC(C)(C)C)(C3CCCCC3)CC2)CN1`: the Accumulation came to 82% at Melanocortin receptor 4 [1], 49% on Melanocortin receptor 5 [2] and 8% at Melanocortin receptor 3 [4]. Also, the Activity in the assay filed under Rattus norvegicus was found to be 107. This compound had a pIC50 on Melanocortin receptor 4 [3] of 8.40. For the same compound, the Selectivity in assay [5] amounted to 116; in [6], 140. The pEC50 on Melanocortin receptor 5 [7] is 6.47; on Melanocortin receptor 4 [8] it was 8.52.
